The record followed here is ChEMBL document CHEMBL1921766, “Orally active zwitterionic factor Xa inhibitors with long duration of action” (Bioorg Med Chem Lett, 2011).

A short description of data set [1]: Solubility of the compound in Japanese pharmacopoeia first fluid at pH 1.2 at 10 mM after 12 hrs. The class given is physicochemical. The essentials:
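Solubility measured in Japanese Pharmacopoeia First Fluid, pH 1.2.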

Data set [2] is described as follows: Solubility of the compound in Japanese pharmacopoeia second fluid at pH 6.8 at 10 mM after 12 hrs. The class given is physicochemical. The essentials:
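Solubility measured in Japanese Pharmacopoeia Second Fluid, pH 6.8.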

A short description of data set [3]: Metabolic stability in human liver microsomes at 1 uM after 20 to 30 mins by LC/MS/MS analysis in presence of NADPH. The data set is classed as ADME, Microsome. The following applies: read-out: Stability. The essentials: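 Metabolic stability read as percent remaining after incubation with human liver microsomes in vitro.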
Data set [4] in a line: 1-Octanol-phosphate buffered saline distribution coefficient, log D of the compound at pH 7.4 after 30 mins by shake flask method. The data set is classed as physicochemical. The essentials: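 Log D measured as the partition between 1-octanol and phosphate buffered saline, pH 7.4.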

In brackets after ≈: the same amount, converted by molar mass.

With `CC(CF)N1CCc2nc(C(=O)Nc3cc(C(=O)O)ccc3CNC(=O)c3ccc(Cl)s3)sc2C1` (configuration not stated), the solubility (as a rule, how much of the substance goes into solution per volume) at 12 h, 10000 µM in data set [1] was 160 µg/mL (≈ 298 µM); in data set [2] it was 580 µg/mL (≈ 1080 µM). Also, the remaining at 1 µM in data set [3] is 94%. In addition, the logD – broadly, the decadic logarithm of the distribution of all forms, ionised or not, between an organic phase and buffer at a given pH – at 0.5 h in data set [4] came out at 0.45.
With `CC(C)N1CCc2nc(C(=O)Nc3c(CNC(=O)c4ccc(Cl)s4)cccc3C(=O)O)sc2C1`, the solubility at 12 h, 10000 µM in data set [1] and in data set [2] was 1000 µg/mL (≈ 1930 µM) in each case. For the same molecule, the remaining at 1 µM in data set [3] worked out at 96%. Further, the logD at 0.5 h in data set [4] amounted to 0.28.
With `CC(C)N1CCc2nc(C(=O)Nc3cc(C(=O)O)cc(F)c3CCC(=O)Nc3ccc(Cl)cc3)sc2C1`, the solubility at 12 h, 10000 µM in data set [1] was determined as 970 µg/mL (≈ 1780 µM); in data set [2], 11 µg/mL (≈ 20.2 µM). Moreover, the remaining at 1 µM in data set [3] worked out at 100%. For the same molecule, in data set [4], the logD at 0.5 h worked out at 1.1.
As for `CNC(=O)c1cccc(CNC(=O)c2ccc(Cl)s2)c1NC(=O)c1nc2c(s1)CN(C)CC2`, the solubility at 12 h, 10000 µM in data set [1] was found to be 830 µg/mL (≈ 1650 µM); in data set [2] it was 130 µg/mL (≈ 258 µM). Besides, in data set [3], the remaining at 1 µM stood at 80%.
With `CN1CCc2nc(C(=O)Nc3cc(C(=O)O)ccc3CCC(=O)Nc3ccc(Cl)cn3)sc2C1`, the solubility at 12 h, 10000 µM in data set [1] is 250 µg/mL (≈ 500 µM); in data set [2], 210 µg/mL (≈ 420 µM). The remaining at 1 µM in data set [3] was 92%. The logD at 0.5 h in data set [4] is -0.28.
In the case of `O=C(NCc1cccc(C(=O)O)c1NC(=O)c1nc2c(s1)COCC2)c1ccc(Cl)s1`, the solubility at 12 h, 10000 µM in data set [1] is 2 µg/mL (≈ 4.18 µM); in data set [2], 930 µg/mL (≈ 1950 µM). Moreover, the remaining at 1 µM in data set [3] is 57%. For the same molecule, the logD at 0.5 h in data set [4] was -0.12.
On to `CN1CCc2nc(C(=O)Nc3cc(C(=O)N(C)C)ccc3CNC(=O)c3ccc(Cl)s3)sc2C1`, for which the solubility at 12 h, 10000 µM is more than 900 µg/mL in data set [1] and 830 µg/mL (≈ 1600 µM) in data set [2]. In data set [3], the remaining at 1 µM was 67%.
Taken in the same sequence, the figures for `COC(=O)c1ccc(CNC(=O)c2ccc(Cl)s2)c(NC(=O)c2nc3c(s2)CN(C)CC3)c1` were 890 µg/mL (≈ 1760 µM), 52 µg/mL (≈ 103 µM) and 42%.
Turning to `CNC(=O)c1ccc(CNC(=O)c2ccc(Cl)s2)c(NC(=O)c2nc3c(s2)CN(C)CC3)c1`, the results for the solubility at 12 h, 10000 µM in data set [1] and in data set [2] were 140 µg/mL (≈ 278 µM) and 2.7 µg/mL (≈ 5.36 µM), respectively. The remaining at 1 µM in data set [3] came out at 85%.
With `CN1CCc2nc(C(=O)Nc3cc(C(=O)NS(C)(=O)=O)ccc3CNC(=O)c3ccc(Cl)s3)sc2C1`, the solubility at 12 h, 10000 µM came to 990 µg/mL (≈ 1740 µM) in data set [1] and 1000 µg/mL (≈ 1760 µM) in data set [2].
As to `CN1CCc2nc(C(=O)Nc3cc(C(N)=O)ccc3CNC(=O)c3ccc(Cl)s3)sc2C1`, the solubility at 12 h, 10000 µM is 30 µg/mL (≈ 61.2 µM) in data set [1] and less than 2.4 µg/mL in data set [2]. The remaining at 1 µM in data set [3] stood at 77%.
Taken in the same sequence, the figures for `CN1CCc2nc(C(=O)Nc3c(CNC(=O)c4ccc(Cl)s4)cccc3C(=O)N(C)C)sc2C1` were 900 µg/mL (≈ 1740 µM), 980 µg/mL (≈ 1890 µM) and 81%.
`CN1CCc2nc(C(=O)Nc3cc(-c4nnn[nH]4)ccc3CNC(=O)c3ccc(Cl)s3)sc2C1`: the results for the solubility at 12 h, 10000 µM in data set [1] and in data set [2] were 320 µg/mL (≈ 621 µM) and 470 µg/mL (≈ 913 µM), respectively.
Consider `CN1CCc2nc(C(=O)Nc3c(CNC(=O)c4ccc(Cl)s4)cccc3C(N)=O)sc2C1`, for which the results for the solubility at 12 h, 10000 µM in data set [1] and in data set [2] were 740 µg/mL (≈ 1510 µM) and 710 µg/mL (≈ 1450 µM), respectively. Moreover, in data set [3], the remaining at 1 µM came to 94%.
On to `CN1CCc2nc(C(=O)Nc3ccccc3CNC(=O)c3ccc(Cl)s3)sc2C1`, for which the remaining at 1 µM in data set [3] is 53%.
As to `CN1CCc2nc(C(=O)Nc3c(CNC(=O)c4ccc(Cl)s4)cccc3C(=O)O)sc2C1`, the solubility at 12 h, 10000 µM in data set [1] was 710 µg/mL (≈ 1450 µM); in data set [2], more than 800 µg/mL. This molecule also yielded a logD at 0.5 h in data set [4] of -0.38.
Take `CN1CCc2nc(C(=O)Nc3ccc(C(=O)O)cc3CNC(=O)c3ccc(Cl)s3)sc2C1`: the solubility at 12 h, 10000 µM in data set [1] came to 72 µg/mL (≈ 147 µM); in data set [2], 13 µg/mL (≈ 26.5 µM). The remaining at 1 µM in data set [3] turned out to be 95%.
